OXTR potentiate = human OXTR potentiation; CHO-OTR cells, Fluo-8 calcium fluorescence, potentiator mode; 0% = oxytocin EC15, 100% = EC100; hit rate 0.061% among 320,000; AID 2445; activation, % at 3 µM; P30559;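 active = activation above that plate's cutoff, the mean activation of tested compounds plus 3 SD, cut at about 6.6% in these data, passing the limit was not always enough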;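 note: 100% uses oxytocin at 75 nM as the full agonist control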
Target sequence (P30559 whole entry, looked up): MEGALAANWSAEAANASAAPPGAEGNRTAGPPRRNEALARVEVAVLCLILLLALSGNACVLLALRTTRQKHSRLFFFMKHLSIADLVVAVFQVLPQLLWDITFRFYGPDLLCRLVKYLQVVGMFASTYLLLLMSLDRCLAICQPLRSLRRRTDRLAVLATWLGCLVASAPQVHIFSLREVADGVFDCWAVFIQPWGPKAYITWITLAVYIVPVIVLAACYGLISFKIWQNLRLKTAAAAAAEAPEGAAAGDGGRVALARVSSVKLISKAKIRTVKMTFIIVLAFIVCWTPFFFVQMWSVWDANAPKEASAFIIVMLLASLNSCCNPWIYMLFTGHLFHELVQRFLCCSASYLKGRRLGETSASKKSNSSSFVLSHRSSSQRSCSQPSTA
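System: human OTR in CHO cells / Also added: sub-maximal oxytocin, roughly EC15 / Control set: EC15 oxytocin low, 75 nM oxytocin high / Schedule: 6 min compound pre-incubation at room temperature, 100 s kinetic read / Compound: single-point 3.0 µM / Replication: singlicate / Technique: Fluo-8 calcium dye fluorescence / Read-out basis: % activation of max/min ratio relative to oxytocin controls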
CHO parental Ca = counter-screen: ATP calcium response change in parental CHO cells; parental CHO-K1, ATP-induced calcium, Fluo-8 fluorescence; inhibition, % at 5.6 µM; hit rate 0.63% among 330,000;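 active = inhibition above that plate's mean sample inhibition plus 3 SD, cut at about 26% in these data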;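 note: 0% = ATP-challenged DMSO wells and 100% = DMSO wells without ATP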
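Assay system – parental CHO cells · Reagent – ATP stimulus · Detection – intracellular calcium via Fluo-8 no-wash fluorescent dye · Evaluation – percent inhibition of ATP-evoked calcium rise, normalized to controls · Controls – ATP wells versus no-ATP DMSO wells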
V1R ag counter = activates human V1a receptor in oxytocin agonist counter-screen. P37288. AID 2797. hit rate 0.25% among 320,000. activation, % at 3 µM. CHO-V1R cells, Fluo-8 calcium fluorescence, agonist mode; 0% DMSO, 100% 3 nM vasopressin;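 active = activation above the mean activation of all tested compounds plus 3 SD, per screening run, cut at about 20% in these data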;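 note: signal is peak over basal fluorescence ratio across a 100 second FLIPR read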
OX1R antag-1 = antagonists of human orexin 1 receptor | O43613 | CHO/OX1R cells, Fluo-8 calcium fluorescence, orexin A | inhibition, % at 5 µM | hit rate 0.43% among 330,000;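 active = inhibition above its plate's threshold, mean inhibition of all tested compounds on the plate plus 3 SD, cut at about 37% in these data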;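 note: 0% = orexin A challenge wells and 100% = SB-334867-A antagonist wells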
OX1R antag-2 = blocks the human orexin 1 receptor; O43613; OX1R-expressing cells, FRET antagonist read-out; inhibition, % at 6.6 µM; hit rate 1.8% among 330,000; AID 485270; in the data active = inhibition mostly above about 38%, no sharp cut-off; inactive = mostly below about 40%;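 note: 0% = agonist challenge alone and 100% = reference antagonist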
OXTR ag = activates the human oxytocin receptor; P30559; CHO-OTR cells, Fluo-8 calcium fluorescence; normalized: DMSO 0%, oxytocin 100%; activation, % at 3 µM; hit rate 0.32% among 320,000; AID 2435;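 active = activation above the mean of all tested compounds plus 3 SD, cutoff set per screening run, cut at about 20% in these data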;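 note: peak over basal fluorescence ratio from a 100 s FLIPR kinetic read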
An asterisk follows results filed as active; · = no result given. Sampled rows, rich in hits. Any-hit rate of the full collection: about 2.6%.

SMILES	OXTR potentiate	CHO parental Ca	V1R ag counter	OX1R antag-1	OX1R antag-2	OXTR ag
O=C(O)c1ccc(N(Cc2ccccc2)S(=O)(=O)c2ccccc2)cc1	-16	-16	1	1	1	0
Cc1cc(C)c(C(=O)NC2CCCc3c2cnn3-c2cccc(C)c2C)o1 (centres undefined)	-8	-17	6	2	59*	2
CSc1sc(C(=O)NNC(C)=O)c2c1C=CCC2	0	-9	0	-16	2	0
Cc1nc2cc(-c3ccc(Cl)cc3)nn2c(C)c1CCC(=O)NC(C)c1ccc2c(c1)OCCO2 (centres undefined)	-9	-17	5	7	49*	5
O=C(O)c1ccccc1NC(=O)C1CCN(S(=O)(=O)c2cccc3nsnc23)CC1	1	-3	0	-14	12	-2
Cc1ccc(CN2C(=O)CSC(C)C2=O)cc1 (centres undefined)	-13	-9	-1	-23	6	-2
CCn1c2ccc(Cl)cc2c2nc3ccccc3nc21	3	-16	-1	7	69*	-1
Cc1cc(C(=O)Nc2ccc(N3CCCC3)c(Cl)c2)ccc1[N+](=O)[O-]	-13	-2	4	3	55*	-2
O=C(c1ccc2c(c1)C(=O)N(Cc1ccco1)C2=O)N1CCOCC1	3	-10	0	-11	18	1
CCc1nnc(N/N=C/c2cc(Br)c(O)cc2O)n1N	4	-2	0	-16	72*	1
NC(=O)c1oc2ccccc2c1NC(=O)c1ccc(F)cc1	-7	-16	1	-10	16	1
CCCNC(=O)Cn1c(=O)/c(=C\c2ccc(-c3ccc([N+](=O)[O-])cc3)o2)s/c1=C\C(=O)C(C)(C)C	-12	59*	37*	75*	12	63*
COc1ccc(SC[C@H](C)CN2CC[C@H](NC(=O)OCc3ccccc3)CCC2=O)cc1	-8	-3	5	15	12	2
S=c1nc2ccccc2c2nc(-c3ccccc3)[nH]n12	-10	-6	4	-4	65*	4
O=S(=O)(Nc1ccc2c(c1)OCCO2)c1ccc2oc3ccccc3c2c1	-11	20	4	-4	65*	5
CCOc1ccc(S(=O)(=O)N2CCC(C(=O)NCC3CCCO3)CC2)cc1Cl (centres undefined)	-13	-26	-1	-15	41	-2
O=S(=O)(c1ccccc1F)N1CCc2ccccc2C1	-14	4	-1	-22	14	-2
CC(=O)N1c2ccc(S(=O)(=O)N3CCC(C(=O)Nc4cccc(C(F)(F)F)c4)CC3)cc2CC1C (centres undefined)	-7	55*	11	23	11	7
N#C/C(=C\c1ccc(N2CCOCC2)c([N+](=O)[O-])c1)c1nc2ccccc2[nH]1	-7	-16	5	-6	35	2
CCN(c1ccccc1)S(=O)(=O)c1ccc(Cl)c(NC(=O)COC(=O)c2ccc(O)cc2)c1	-12	-11	3	-7	23	0
COc1ccc(-c2csc(NC(=O)c3ccccc3NS(=O)(=O)c3ccc(C)cc3)n2)cc1	-14	7	9	11	43*	12
Cc1cc(C)n2nc(CC#N)c(C#N)c2n1	-12	4	0	8	27	0
CC(=O)N1CCN(C(=O)c2cccc(NS(=O)(=O)c3ccc(Br)cc3)c2)CC1	-6	-9	-1	9	14	1
O=C(Nc1nc2ccccc2s1)c1ccc([N+](=O)[O-])o1	-12	-1	1	-11	10	2
COc1cccc(CNC(=O)c2cc3oc4ccccc4c3n2C)c1OC	-6	-19	1	-18	33	1
SMILES	OXTR potentiate	CHO parental Ca	V1R ag counter	OX1R antag-1	OX1R antag-2	OXTR ag
COCCn1c(SCC(=O)Nc2ccc3[nH]c(=O)[nH]c3c2)nc2ccccc21	-1	-1	-1	2	7	0
CSc1cccc(NC(=O)CCCn2c(=O)c3cccn3c3cccnc32)c1	-9	-10	0	1	74*	-1
O=C1OC2(c3ccccc31)c1cc(I)c(O)c(I)c1Oc1c2cc(I)c(O)c1I	-26	94*	659*	106*	91*	670*
COC(CNC(=O)c1ccc2nc3ccccc3c(=O)n2c1)OC	-13	-9	2	-14	38*	1
Cc1ccccc1-c1cc2c(nn1)-c1ccccc1C2=O	-12	-38	-1	-14	72*	-2
CN(C)C(CNc1ccc(S(C)(=O)=O)cc1[N+](=O)[O-])Cc1ccccc1 (centres undefined)	1	-21	0	-20	43*	2
CC1Cc2ccccc2N1C(=O)c1ccc(N2CCCCC2)c([N+](=O)[O-])c1 (centres undefined)	-10	-16	0	-13	50*	-3
Cc1ccc(S(=O)(=O)N2Cc3ccccc3CC2C(=O)Nc2ccc3c(c2)OCO3)cc1 (centres undefined)	-13	-12	-1	-14	20	-2
CCc1nnc(N/N=C/c2ccc(O)c(OC)c2)n1N	1	1	0	-1	59*	1
CCCCc1ccc(NC(=O)N[C@H](C(=O)O)C(C)C)cc1	1	-5	0	-8	10	-1
CC(C)Oc1ccc(C(=O)NC2CCCCC2)cc1	-5	-6	-1	-11	20	-2
Cc1cccc(-c2cc3nc(C)cc(C)n3n2)c1	2	-6	1	21	65*	0
CCC1CCCCN1CCCNC(=O)c1ccc(CS(=O)(=O)c2ccccc2OC)o1 (centres undefined)	-7	-11	0	1	9	-1
Cn1c(=O)c(N)c2c3c(c(Br)ccc31)C(=O)c1ccccc1-2	-19	-10	28*	-5	21	25*
Cc1ccc(S(=O)(=O)NCc2ccncc2)c(C)c1C	-15	41*	11	3	31	16
C/C(=N\Nc1cccc2cccnc12)c1ccccn1	0	-6	-1	-9	43*	-2
CSc1ccc(CCNC(=O)CSc2ccsc2[N+](=O)[O-])cc1	-11	-13	0	-26	49	0
O=c1[nH]c2cc3c(cc2cc1CN(Cc1ccc2c(c1)OCO2)Cc1nnnn1CC1CCCO1)OCO3 (centres undefined)	-4	0	2	-7	49*	1
CCOc1ccc(CCNC(=O)COC(=O)COc2ccc(C#N)cc2)cc1OCC	-7	-32	0	-36	8	0
c1ccc(C2=NNC(c3ccccn3)=NN2)nc1	-12	-2	2	-9	-4	0
N#Cc1c(N)n(Cc2ccccc2)c(=O)c2cc([N+](=O)[O-])ccc12	-8	0	2	-14	13	2
Cc1onc(-c2c(Cl)cccc2Cl)c1C(=O)N1CCc2ccccc21	5	-17	-1	21	40*	-1

Compound activity from PubChem BioAssay.
